Test results from ChEMBL document CHEMBL1275496, “In vivo pharmacodynamic target investigation for micafungin against Candida albicans and C. glabrata in a neutropenic murine candidiasis model” (Antimicrob Agents Chemother, 2008).
≈ marks a conversion by molar mass, not a printed value. *1 amine or outer side, *2 acyl side, *3 side chain or, on linkers, in order; H or OH if unused. Where a SMILES comes first, the peptide text is derived from it. Bridges are numbered along the chain shown (N, C = ends). [ ]: non-standard residue; d: D form. The star is where a group is joined. hTyr(3S-OH,4S-OH,3'-OSO3H) = N[C@H](C(=O)O)[C@H](O)[C@@H](O)c1ccc(O)c(OS(=O)(=O)O)c1; Orn(4R-OH,5R-OH) = O=C([C@H](C[C@@H](O)[C@@H](O)N[*:3])N[*:1])[*:2]; Pro(3S-OH,4S-Me) = C[C@H]1CN[C@H](C(=O)O)[C@H]1O; X1 = CCCCCOc1ccc(-c2cc(-c3ccc(C(=O)*)cc3)no2)cc1; Gln(3R-OH) = NC(=O)C[C@@H](O)[C@H](N)C(=O)O; Hyp = O=C(O)[C@@H]1C[C@@H](O)CN1

Legend:
[1] = Ratio of AUC in ICR/Swiss neutropenic mouse at static dose of 1.98 mg/kg, ip after 24 hrs to MIC for Candida albicans isolate 580; type: functional; details: route intraperitoneal
[2] = Ratio of AUC in ICR/Swiss neutropenic mouse at static dose of 2.18 mg/kg, ip after 24 hrs to MIC for Candida glabrata isolate 34341; type: functional; details: route intraperitoneal
[3] = Ratio of AUC in ICR/Swiss neutropenic mouse at static dose of 0.41 mg/kg, ip after 24 hrs to MIC for Candida glabrata isolate 33609; type: functional; details: route intraperitoneal
[4] = Ratio of AUC in ICR/Swiss neutropenic mouse at static dose of 1.34 mg/kg, ip after 24 hrs to MIC for Candida glabrata isolate 513; type: functional; details: route intraperitoneal
[5] = Ratio of fAUC in ICR/Swiss neutropenic mouse at static dose of 2.84 mg/kg, ip after 24 hrs to MIC for Candida albicans isolate 98-210; type: functional; details: route intraperitoneal
[6] = Ratio of fAUC in ICR/Swiss neutropenic mouse at static dose of 9.25 mg/kg, ip after 24 hrs to MIC for Candida glabrata isolate 37661; type: functional; details: route intraperitoneal
[7] = Ratio of fAUC in ICR/Swiss neutropenic mouse at static dose of 0.06 mg/kg, ip after 24 hrs to MIC for Candida glabrata isolate 32930; type: functional; details: route intraperitoneal
[8] = Ratio of fAUC in ICR/Swiss neutropenic mouse at static dose of 1.80 mg/kg, ip after 24 hrs to MIC for Candida glabrata isolate 5592; type: functional; details: dose 1.8 mg/kg; route intraperitoneal
[9] = Ratio of fAUC in ICR/Swiss neutropenic mouse at static dose of 3.88 mg/kg, ip after 24 hrs to MIC for Candida glabrata isolate 33616; type: functional; details: route intraperitoneal
[10] = Ratio of AUC in ICR/Swiss neutropenic mouse at 1-Log kill dose of 4.60 mg/kg, ip after 24 hrs to MIC for Candida albicans isolate 98-17; type: functional; details: dose 4.6 mg/kg; route intraperitoneal
[11] = Ratio of AUC in ICR/Swiss neutropenic mouse at 1-Log kill dose of 3.77 mg/kg, ip after 24 hrs to MIC for Candida glabrata isolate 35315; type: functional; details: route intraperitoneal
[12] = Ratio of AUC in ICR/Swiss neutropenic mouse at 1-Log kill dose of 20.6 mg/kg, ip after 24 hrs to MIC for Candida glabrata isolate 37661; type: functional; details: route intraperitoneal
[13] = Ratio of AUC in ICR/Swiss neutropenic mouse at 1-Log kill dose of 4.26 mg/kg, ip after 24 hrs to MIC for Candida glabrata isolate 34341; type: functional; details: route intraperitoneal
[14] = Ratio of AUC in ICR/Swiss neutropenic mouse at 1-Log kill dose of 5.46 mg/kg, ip after 24 hrs to MIC for Candida glabrata isolate 5592; type: functional; details: route intraperitoneal
[15] = Ratio of fAUC in ICR/Swiss neutropenic mouse at 1-Log kill dose of 20.6 mg/kg, ip after 24 hrs to MIC for Candida glabrata isolate 37661; type: functional; details: route intraperitoneal
[16] = Ratio of fAUC in ICR/Swiss neutropenic mouse at 1-Log kill dose of 2.0 mg/kg, ip after 24 hrs to MIC for Candida glabrata isolate 5376; type: functional; details: route intraperitoneal
[17] = Ratio of fAUC in ICR/Swiss neutropenic mouse at 1-Log kill dose of 7.89 mg/kg, ip after 24 hrs to MIC for Candida glabrata isolate 33616; type: functional; details: route intraperitoneal
Candida albicans [18] = experiment: Antifungal activity against Candida albicans isolate 580 by CLSI method; type: functional
Procedure, shortened: (§1)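 Broth microdilution MIC per CLSI M27-A2. Two endpoints were read against the drug-free control well: partial inhibition (M1, CLSI recommended) and complete inhibition (M2). Tests were run in duplicate on four separate occasions, and the value is the mean.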

Nakaseomyces glabratus [19] = experiment: Antifungal activity against Candida glabrata isolate 35315 by CLSI method; type: functional
Procedure, shortened: (§2)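 Broth microdilution per CLSI M27-A2. The MIC was read at partial inhibition (M1) and at complete inhibition (M2) against the drug-free control. Done in duplicate on four separate occasions and reported as the mean.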

Nakaseomyces glabratus [20] = experiment: Antifungal activity against Candida glabrata isolate 37661 by CLSI method; type: functional; procedure, shortened: as §2
Nakaseomyces glabratus [21] = experiment: Antifungal activity against Candida glabrata isolate 570 by CLSI method; type: functional; procedure, shortened: as §1
Nakaseomyces glabratus [22] = experiment: Antifungal activity against Candida glabrata isolate 33616 by CLSI method; type: functional; procedure, shortened: as §2
[23] = AUC (0 to infinity) in Candida infected ICR/Swiss neutropenic mouse at 20 mg/kg, ip; type: ADME, organism-based; set-up: time infinity, dose 20 mg/kg, route intraperitoneal; details: plasma
Procedure, shortened: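 Single intraperitoneal micafungin doses (80, 20, 5 mg/kg in 0.2 ml, 0.15 M NaCl) given to infected neutropenic mice. Serum was taken from 3 mice per time point at 1, 2, 4, 6, 8, 12, 24 and 48 h. Drug was measured by microbiologic assay with C. albicans K1 (LLOQ 0.12 μg/ml). Noncompartmental analysis; half-life by nonlinear least squares; AUC by trapezoidal rule.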

Candida albicans [24] = experiment: Fungistatic activity against Candida albicans isolate 98-210 infected in ICR/Swiss neutropenic mouse after 24 hrs; type: functional
Procedure, shortened: (§3)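 Neutropenic female ICR/Swiss mice received cyclophosphamide sc at 150 mg/kg on day −4, 100 mg/kg on day −1 and 100 mg/kg on day +2. Mice were infected iv via the tail vein, and ip micafungin in 0.15 M NaCl started 2 h later. Six dose levels from 0.078 to 80 mg/kg/24 h were given q24h for 4 days, 3 mice per dose. Kidney CFU were counted at 96 h. The static dose was derived from a sigmoid Emax (Hill) fit.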

Candida albicans [25] = experiment: Fungistatic activity against Candida albicans isolate 580 infected in ICR/Swiss neutropenic mouse after 24 hrs; type: functional; procedure, shortened: as §3
Nakaseomyces glabratus [26] = experiment: Fungistatic activity against Candida glabrata isolate 33609 infected in ICR/Swiss neutropenic mouse after 24 hrs; type: functional; procedure, shortened: as §3
Nakaseomyces glabratus [27] = experiment: Fungistatic activity against Candida glabrata isolate 513 infected in ICR/Swiss neutropenic mouse after 24 hrs; type: functional; procedure, shortened: as §3
Nakaseomyces glabratus [28] = experiment: Fungistatic activity against Candida glabrata isolate 5592 infected in ICR/Swiss neutropenic mouse after 24 hrs; type: functional; procedure, shortened: as §3
Candida albicans [29] = experiment: Antifungal activity against Candida albicans isolate 580 infected in ICR/Swiss neutropenic mouse assessed as dose required for 1-log kill after 24 hrs; type: functional
Procedure, shortened: (§4)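 Neutropenic mice (cyclophosphamide sc 150 mg/kg day −4, 100 mg/kg day −1 and +2) infected iv by tail vein 2 h before therapy. Micafungin given ip every 24 h for 4 days at six fourfold-spaced dose levels, 0.078–80 mg/kg/24 h, 3 mice per group. Kidney CFU read at 96 h. Hill-model fit; dose giving 1 log10 below start-of-therapy burden.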

Nakaseomyces glabratus [30] = experiment: Antifungal activity against Candida glabrata isolate 37661 infected in ICR/Swiss neutropenic mouse assessed as dose required for 1-log kill after 24 hrs; type: functional; procedure, shortened: as §4
Nakaseomyces glabratus [31] = experiment: Antifungal activity against Candida glabrata isolate 32930 infected in ICR/Swiss neutropenic mouse assessed as dose required for 1-log kill after 24 hrs; type: functional; procedure, shortened: as §4
Nakaseomyces glabratus [32] = experiment: Antifungal activity against Candida glabrata isolate 33609 infected in ICR/Swiss neutropenic mouse assessed as dose required for 1-log kill after 24 hrs; type: functional; procedure, shortened: as §4

CCCCCOc1ccc(-c2cc(-c3ccc(C(=O)N[C@H]4C[C@@H](O)[C@@H](O)NC(=O)[C@@H]5[C@@H](O)[C@@H](C)CN5C(=O)[C@H]([C@H](O)CC(N)=O)NC(=O)[C@H]([C@H](O)[C@@H](O)c5ccc(O)c(OS(=O)(=O)O)c5)NC(=O)[C@@H]5C[C@@H](O)CN5C(=O)[C@H]([C@@H](C)O)NC4=O)cc3)no2)cc1 [MICAFUNGIN] (X1-[Orn(4R-OH,5R-OH)]T[Hyp][hTyr(3S-OH,4S-OH,3'-OSO3H)][Gln(3R-OH)][Pro(3S-OH,4S-Me)]; lactam 1-C)
RatioAUC/MIC [1]: 7857 | RatioAUC/MIC [2]: 1003 | RatioAUC/MIC [3]: 753 | RatioAUC/MIC [4]: 2467 | fAUC/MIC [5]: 13 | fAUC/MIC [6]: 2.5 | fAUC/MIC [7]: 0.5 | fAUC/MIC [8]: 8.4 | fAUC/MIC [9]: 1.1 | RatioAUC/MIC [10]: 4233 | RatioAUC/MIC [11]: 1733 | RatioAUC/MIC [12]: 2080 | RatioAUC/MIC [13]: 1960 | RatioAUC/MIC [14]: 10000 | fAUC/MIC [15]: 5.2 | fAUC/MIC [16]: 19.7 | fAUC/MIC [17]: 2.2 | MIC (Candida albicans [18]): 0.016 µg/mL (≈ 0.0126 µM) | MIC50 (Candida albicans [18]): 8 ng/mL (≈ 0.0063 µM) | MIC (Nakaseomyces glabratus [19]): 0.12 µg/mL (≈ 0.0945 µM) | MIC50 (Nakaseomyces glabratus [19]): 0.06 µg/mL (≈ 0.0472 µM) | MIC (Nakaseomyces glabratus [20]): 0.25 µg/mL (≈ 0.197 µM) | MIC50 (Nakaseomyces glabratus [20]): 0.25 µg/mL (≈ 0.197 µM) | MIC (Nakaseomyces glabratus [21]): 0.03 µg/mL (≈ 0.0236 µM) | MIC50 (Nakaseomyces glabratus [21]): 0.016 µg/mL (≈ 0.0126 µM) | MIC (Nakaseomyces glabratus [22]): 0.5 µg/mL (≈ 0.394 µM) | MIC50 (Nakaseomyces glabratus [22]): 0.25 µg/mL (≈ 0.197 µM) | AUC(0-inf) [23]: 520 µg·h/mL | Activity (Candida albicans [24]): 2.84 mg/kg | Activity (Candida albicans [25]): 1.98 mg/kg | Activity (Nakaseomyces glabratus [26]): 0.41 mg/kg | Activity (Nakaseomyces glabratus [27]): 1.34 mg/kg | Activity (Nakaseomyces glabratus [28]): 1.8 mg/kg | Activity (Candida albicans [29]): 2.36 mg/kg | Activity (Nakaseomyces glabratus [30]): 20.6 mg/kg | Activity (Nakaseomyces glabratus [31]): 1.69 mg/kg | Activity (Nakaseomyces glabratus [32]): 1.4 mg/kg
